# Screening data deposited in PubChem by Broad Institute.
# Only some compounds are listed: those with a hit (about 2.6% of all), similar ones and a draw of the others.
# E-sel inducer – induces E-selectin expression in human endothelial cells. activation, % at 7.58 µM. hit rate 0.37% among 260,000. P16581. HUVEC E-selectin immunofluorescence imaging; normalized: neutral wells 0, TNF-alpha wells 100;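 active = mean E-selectin-positive cell signal at least 10% of the positive control, reached in at least 60% of replicates, without over 20% cell loss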
#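 System: HUVEC / Compound: single concentration / Signal: immunofluorescence imaging / Read-out: percent E-selectin-positive cells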
# miR-122 sensor – blocks miR-122 activity in Huh7 sensor cells; Huh7 miR-122 Renilla luciferase sensor, 48 h; neutral wells = 0, positive control = 100; activation (reporter increase), % at 12.5 µM; hit rate 0.3% among 340,000; AID 602342;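 active = mean replicate activation score at least 90 and every replicate individually at or above 90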;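 also: higher luciferase means less miR-122 activity so hits act as miR-122 inhibitors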
# CFTR F508del cor – correctors of CFTR F508del function in bronchial epithelial cells. CFBE cells, YFP halide quenching; stimulated with forskolin plus potentiator P3; % fluorescence drop versus neutral controls. hit rate 0.36% among 350,000. activity (quench increase), % at 7.58 µM. AID 720511;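 active = mean added fluorescence quench of at least 8% versus neutral control, with both replicates also reaching 8%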;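 also: cells transiently co-express mutant CFTR-F508del with the halide-sensitive YFP; corrector assay measuring rescue of mutant channel to the surface after 24 h compound exposure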
# DENV2 CPE – inhibitors of DENV2 cytopathic effect | CPE inhibition, % at 9.99 µM | DENV2-infected cells, cytopathic effect rescue, plate reader | AID 651640 | hit rate 1.7% among 350,000; in the data active = CPE inhibition above about 20%, passing the limit was not always enough; tested in BHK-21 cells
# ERAP1 inh – inhibitors of human ERAP1 aminopeptidase; inhibition, % at 10.7 µM; Q9NZ08; hit rate 0.15% among 340,000; recombinant ERAP1, Leu-AMC fluorescence, 60 min;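 active = mean replicate inhibition of at least 30%, or all replicates individually reaching that 30% level; inactive = mean below 30% and not every replicate reaching it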
# Target sequence (Q9NZ08 whole entry, looked up): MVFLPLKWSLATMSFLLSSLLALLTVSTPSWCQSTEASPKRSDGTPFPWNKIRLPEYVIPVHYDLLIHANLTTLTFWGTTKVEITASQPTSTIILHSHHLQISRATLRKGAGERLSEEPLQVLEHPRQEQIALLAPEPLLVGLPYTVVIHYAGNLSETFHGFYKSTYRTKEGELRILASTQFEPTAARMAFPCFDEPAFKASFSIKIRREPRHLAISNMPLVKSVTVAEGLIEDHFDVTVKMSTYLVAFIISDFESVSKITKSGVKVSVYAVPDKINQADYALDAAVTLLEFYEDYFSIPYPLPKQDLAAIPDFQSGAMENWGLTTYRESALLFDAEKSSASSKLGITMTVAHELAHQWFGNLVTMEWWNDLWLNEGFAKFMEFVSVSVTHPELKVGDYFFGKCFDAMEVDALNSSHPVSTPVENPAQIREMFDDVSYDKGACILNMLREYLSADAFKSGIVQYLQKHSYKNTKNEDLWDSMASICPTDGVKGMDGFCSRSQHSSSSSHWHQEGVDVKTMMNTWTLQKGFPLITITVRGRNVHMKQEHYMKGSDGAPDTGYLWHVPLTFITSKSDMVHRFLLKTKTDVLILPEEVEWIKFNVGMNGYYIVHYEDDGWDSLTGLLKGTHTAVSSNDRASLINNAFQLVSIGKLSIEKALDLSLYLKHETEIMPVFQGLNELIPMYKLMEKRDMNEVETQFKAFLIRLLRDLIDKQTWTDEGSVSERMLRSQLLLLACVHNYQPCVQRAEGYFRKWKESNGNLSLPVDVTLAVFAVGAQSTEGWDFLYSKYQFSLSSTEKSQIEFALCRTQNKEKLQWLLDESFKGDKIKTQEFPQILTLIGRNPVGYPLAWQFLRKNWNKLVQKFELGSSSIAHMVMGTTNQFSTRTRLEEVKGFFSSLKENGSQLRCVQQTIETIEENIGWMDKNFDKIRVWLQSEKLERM
# GSIS activator – GLuc luminescence reporter in INS-1E cells, primary screen for activators of glucose-dependent secretion of insulin | AID 743287 | hit rate 0.61% among 370,000 | INS-1E GLuc reporter insulin secretion, 2-3 h | activation, % at 16.6 µM;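 active = lowest replicate activation of at least 40%, so every replicate reaches that level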
# Numbers stand for hits; n = inactive; u = inconclusive; x = no result shown; ! = a repeat was not active; [ ] = another dose, or the depositor's remark.
SMILES,E-sel inducer,miR-122 sensor,CFTR F508del cor,DENV2 CPE,ERAP1 inh,GSIS activator
COCCNC(=O)C[C@H]1C[C@@H]2c3cc(NC(=O)Nc4ccc(OC)cc4)ccc3O[C@@H]2[C@@H](CO)O1,n,n,n,n,n,n
N#Cc1ccc(NC(=S)N2CCC3CC2c2cc(-c4ccc5c(c4)OCO5)ccc23)cc1 (stereo not drawn),n,110,n,n,x,n
C[C@H](CO)N1C[C@H](C)[C@H](CN(C)CC2CC2)Oc2c(NC(=O)C3CC3)cccc2C1=O,64,n,n,n,n,n
O=C(Nc1ccccc1F)N1CC(=O)N2[C@H](CO)[C@H](c3ccc(C#Cc4ccc(F)cc4)cc3)[C@H]2C1,n,x,n,n,n,n
O=C(NCC1CCCO1)C(c1cccs1)N(Cc1cccs1)C(=O)Cn1nnc(-c2cccs2)n1 (stereo not drawn),x,116,x,x,x,x
CCC(=O)N(C)C[C@H]1Oc2cc(Br)ccc2S(=O)(=O)N([C@@H](C)CO)C[C@H]1C,n,n,n,n,n,n
COCC(=O)N(C)C[C@@H]1Oc2cc(-c3ccc(F)cc3)ccc2S(=O)(=O)N([C@H](C)CO)C[C@H]1C,58!,n,n,n,n,n
C[C@H](CO)N1C[C@H](C)[C@H](CN(C)C(=O)Nc2ccc(C(F)(F)F)cc2)Oc2c(NS(=O)(=O)c3ccc(Cl)cc3)cccc2C1=O,n,n,n,n,n,n
Cc1cc(NC(=O)c2ccccc2Cl)c(C(C)C)cc1O,x,n,x,x,x,x
Cc1ccccc1-c1ccc([C@H]2[C@H]3CN(C(=O)Nc4ccccc4)CCCCN3[C@H]2CO)cc1,n,n,n,n,n,n
COc1ccc(CCNC(=O)CSCc2ccc(C)cc2)cc1OC,x,n,x,x,x,n
COc1cccc(OC)c1C(=O)N1CCN(Cc2c[nH]c3ccccc23)CC1,n,n,n,54.6,n,n
CCOC(=O)N1CCN(S(=O)(=O)N2CCCC(C(=O)NCc3cc(OC)ccc3OC)C2)CC1 (stereo not drawn),n,n,n,n,n,99
Cc1ccccc1S(=O)(=O)N1C[C@@H](O)COC[C@@H]2O[C@H](CC(=O)N3CCCCC3)CC[C@H]21,n,n,n,110,n,n
Cc1ccc(SC[C@H](Cc2ccccc2)N2CC[C@@H](C)CCC2=O)cc1,n,n,n,94,n,x
CC(C)C#Cc1ccc2c(c1)O[C@H](CN(C)CC1CC1)[C@H](C)CN([C@H](C)CO)S2(=O)=O,n,n,n,n,n,n
Cc1ccc(S(=O)(=O)N(C)C[C@@H]2Oc3ccc(NC(=O)Nc4ccc(C(F)(F)F)cc4)cc3C(=O)N([C@H](C)CO)C[C@H]2C)cc1,n,n,n,n,n,n
O=C(C[C@@H]1CC[C@H]2[C@@H](COC[C@H](O)CN2C(=O)c2ccncc2)O1)NC1Cc2ccccc2C1,n,n,n,30,n,n
COc1cccc(-c2cnc3c(c2)C(=O)N([C@@H](C)CO)C[C@@H](C)[C@H](CN(C)Cc2ccncc2)O3)c1,n,n,n,n,n,n
CCCCOc1ccc(C(=O)NCCOc2cccc(OC)c2)cc1,x,n,n,53,n,n
COc1ccc(C(C)=O)cc1COC(=O)CCC(=O)c1cccs1,x,n,n,n,n,43.8
COc1cccc(-c2cc(C(F)(F)F)nc(-n3cncn3)n2)c1,x,n,x,x,x,65
CC(=O)N1[C@H](C(=O)Nc2ccccc2)[C@@H](CO)[C@@H]2Cn3c(ccc(C4=CCCC4)c3=O)[C@@H]21,n,x,x,n,n,n
CC1CC(C)CN(C(=O)c2nn(C)c3c2CS(=O)(=O)c2ccccc2-3)C1 (stereo not drawn),95,n,n,n,n,n
COc1cccc(S(=O)(=O)N2CC[C@@H]3[C@@H](CO)Nc4ccc(C#Cc5ccccc5)cc4[C@@H]32)c1,n,n,n,n,n,n
SMILES,E-sel inducer,miR-122 sensor,CFTR F508del cor,DENV2 CPE,ERAP1 inh,GSIS activator
COc1ccc(NC(=O)Nc2cccc3c2O[C@@H](CN(C)S(C)(=O)=O)[C@H](C)CN([C@H](C)CO)C3=O)cc1,n,n,n,u,n,n
CN(C)c1ccc(/C=C/c2ccc3ccccc3[n+]2C)cc1,x,n,x,x,x,n
CCCC(=O)Nc1ccc(N2CCN(S(C)(=O)=O)CC2)cc1,n,x,x,x,x,52.5
Cc1noc(C)c1S(=O)(=O)Nc1ccc2c(c1)C(=O)N([C@@H](C)CO)C[C@H](C)[C@H](CN(C)C(=O)C1CCCCC1)OCCCC[C@@H](C)O2,n,n,n,n,n,n
CN1C(=O)c2cc(NC(=O)Cc3ccccc3)ccc2OC[C@@H]2O[C@@H](CC(=O)NCC3CC3)CC[C@@H]21,n,183.3[16.7 µM],n,n,n,n
CCOC(=O)c1ccc(-n2ccnc2)c(NC(=O)c2cccc(Br)c2)c1,x,128,n,n,n,n
COc1cc(-c2noc(C)c2C#Cc2ccc(N)cc2)cc(OC)c1OC,n,n,n,n,n,n
C[C@@H]1CN([C@@H](C)CO)C(=O)c2cc(NC(=O)Nc3ccc4c(c3)OCO4)ccc2O[C@H]1CN(C)S(=O)(=O)c1ccc(F)cc1,n,n,n,n,n,n
CC(=O)C[C@H]1c2cc(C(F)(F)F)ccc2S(=O)(=O)N1C1CCCC1,n,105,n,n,x,n
O=C(c1ccccc1F)N1CC[C@@H]2[C@@H](CO)Nc3ccc(-c4cccc(F)c4)cc3[C@@H]21,n,104[16.7 µM],n,x,x,n
C[C@H]1CN([C@@H](C)CO)C(=O)c2cccc(NC(=O)C3CC3)c2O[C@H]1CN(C)Cc1ccccc1,27,n,n,u,n,n
CCN(CC)c1ccc(S(=O)(=O)N2CCOCC2)cc1NC(=O)CN1C(=O)NC2(CCCC2)C1=O,63,n,n,n,n,n
Cc1noc(C)c1NC(=O)N(C)C[C@H]1Oc2ccc(NC(=O)Cc3ccccc3)cc2CC(=O)N([C@@H](C)CO)C[C@H]1C,n,n,n,54,x,n
Cc1ccccc1-c1n[nH]c(=S)n1/N=C/c1c(C)nn(-c2ccccc2)c1C,x,n,x,x,x,91
CC(=O)N(C)C[C@@H]1Oc2cc(Br)ccc2S(=O)(=O)N([C@H](C)CO)C[C@@H]1C,n,n,n,36.2!,n,n
O=C(N/N=C/c1c(O)ccc2ccccc12)c1ccc(CO)nc1,n,x,14,n,n,x
CCCNC(=O)N1[C@@H]2CN(C(=O)C3CCOCC3)c3ccccc3[C@@H]2[C@@H]1CO,n,n,n,n,n,n
C[C@H](CO)N1C[C@H](C)[C@H](CN(C)C(=O)c2ccc3c(c2)OCO3)Oc2cc(-c3ccccc3)ccc2S1(=O)=O,108,n,n,n,x,n
O=C(CN1CCOCC1)N[C@@H]1CC[C@H](CCNC(=O)C2CCCCC2)O[C@@H]1CO,n,x,n,n,n,n
Cc1ccc(CN(C(=O)c2cccs2)C2CCS(=O)(=O)C2)cc1 (stereo not drawn),n,x,n,n,n,57.0
